Only some compounds are listed: those with a hit (about 3.8% of all), similar ones and a draw of the others.
KCNQ1 pot: potentiates or activates the human KCNQ1 potassium channel. CHO-K1 KCNQ1, thallium flux FluxOR fluorescence; stronger effect = higher value. P51787. AID 2648. 0.35% of 310,000 active. B-score at 10 µM;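 active = fluorescence ratio B-score, a plate-corrected score, at least three library SD, with initial intensity B-score within 5 SD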
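Assay system: CHO-K1 cells stably expressing KCNQ1. Medium: assay buffer for compound exposure, DMSO matched across wells. Timing: 37 °C overnight plating, 90-min dark dye load, 20-min compound pretreatment. Signal: kinetic FluxOR fluorescence, 10 s baseline plus 110 s post-stimulus.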
KCNK3 inh: human KCNK3 channel inhibition, primary screen. AID 602410. B-score at 10 µM. 0.84% of 340,000 active. CHO-KCNK3 thallium flux, FluxOR fluorescence; stronger effect = lower value;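 active = B-score under library mean minus 4 SD, starting fluorescence ratio at most library mean plus 5 SD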;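 also: more negative B-score means stronger inhibition of thallium flux through KCNK3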
Target sequence (O14649 whole entry, looked up): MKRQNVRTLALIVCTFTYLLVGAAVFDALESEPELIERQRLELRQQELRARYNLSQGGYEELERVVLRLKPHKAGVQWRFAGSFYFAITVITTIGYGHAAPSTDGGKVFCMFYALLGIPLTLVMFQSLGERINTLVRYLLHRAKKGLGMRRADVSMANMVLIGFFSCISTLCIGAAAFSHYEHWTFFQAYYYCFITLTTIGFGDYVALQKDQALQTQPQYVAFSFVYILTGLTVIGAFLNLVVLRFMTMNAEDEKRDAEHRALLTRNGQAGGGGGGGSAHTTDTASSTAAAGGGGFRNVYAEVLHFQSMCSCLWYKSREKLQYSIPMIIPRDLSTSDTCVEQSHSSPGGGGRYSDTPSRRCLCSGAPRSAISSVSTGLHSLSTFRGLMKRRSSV
hERG protect: hERG (human) protection from proarrhythmic block. Q12809. activation (rescue from dofetilide block), less the hit threshold, % at 10 µM. CHO-hERG, FluxOR thallium flux, dofetilide IC70 present. 0.51% of 310,000 active;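 active = activation above the mean of controls blocked by dofetilide plus 5 SD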;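 also: thallium influx through hERG after potassium depolarization seen as dye fluorescence rise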
KCNQ1 inh: human KCNQ1 channel inhibition. AID 2642. 1.3% of 310,000 active. P51787. B-score at 10 µM. CHO-K1 KCNQ1, FluxOR thallium flux fluorescence; stronger effect = higher value;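 active = compounds whose thallium flux B-score, printed positive for inhibition, exceeds three library SD while starting fluorescence stays within three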;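 also: channel opened by potassium depolarization with thallium stimulus after 20 min compound exposure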
KCNK9 inh: inhibitors of human KCNK9 two-pore domain potassium channel; HEK293 KCNK9, FluxOR thallium flux fluorescence; stronger effect = lower value; AID 488922; 1.2% of 310,000 active; B-score at 10 µM;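 active = ratio B-score over 3 SD below the library mean, with starting fluorescence within 5 SD of its mean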;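 also: negative B-score means less thallium flux so channel inhibition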
Kir21 inh: blocks the mouse Kir2.1 inward-rectifier potassium channel | P35561 | HEK293-Kir2.1, FluxOR thallium flux fluorescence; stronger effect = lower value | B-score at 10 µM | 0.85% of 310,000 active | AID 1672;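 active = fluorescence ratio B-score at or below minus 3 SD of library scores, with starting-brightness B-score within 2 SD, cut at about -4.2 in these data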;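 also: channel flux triggered by added potassium and thallium sulfate stimulus; B-score of peak minus minimum fluorescence over baseline after thallium stimulus; more negative B-score means stronger Kir2.1 block with less thallium influx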
KCNK9 inh conf: confirmation of human KCNK9 potassium channel inhibitors; shares compounds with KCNK9 inh; HEK293 KCNK9 cells, FluxOR thallium flux fluorescence; inhibition, % at 10 µM; 43% of 4,900 active; AID 492992;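 active = thallium signal inhibited by more than 5 SD of the compound-free buffer control wells, on both duplicate plates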;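 also: 0% = assay buffer control wells without compound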
Kir21 sel: mouse Kir2.1 off-target activity of KCNK9 modulators; shares compounds with KCNK9 inh; Kir2.1 cells, FluxOR thallium flux fluorescence; inhibition, % at 10 µM; 4% of 4,900 active;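 active = thallium signal drop more than 5 SD beyond the mean of the no-compound control wells, seen in both duplicate plates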;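 also: signal is fluorescence rise after thallium addition divided by baseline fluorescence; plate controls were assay buffer only for no effect and full block by chlorpromazine control for full effect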
HEK293 Tl ctr: second counter-screen for KCNK9 modulators: effect in non-induced cells; inhibition, % at 10 µM; non-induced KCNK9-HEK293, FluxOR thallium flux; 40% of 4,900 active; shares compounds with KCNK9 inh; AID 492997;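 active = thallium signal drop beyond 5 SD of the untreated control mean, on both duplicate plates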;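 also: plate controls were buffer only IC0 wells for no effect and SID17386958 at its maximal inhibitory level for full effect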
* = called active by the depositor; i = inactive; . = not tested or not shown.

SMILES | KCNQ1 pot | KCNK3 inh | hERG protect | KCNQ1 inh | KCNK9 inh | Kir21 inh | KCNK9 inh conf | Kir21 sel | HEK293 Tl ctr
COc1ccccc1N1CCN(C(=O)CCNC(=O)c2ccco2)CC1 | . | i | . | . | . | . | . | . | .
CCOc1ccc(OCC)c(Nc2cc(C)nc3ncnn23)c1 | i | i | -5 | i | i | -0.04 | i | i | 24%*
COc1ccc(C(=O)NCCc2cc3c(OC)ccc(OC)c3[nH]c2=O)cc1OC | i | i | -14 | i | i | 0.01 | . | . | .
CCc1nnc(NS(=O)(=O)c2ccc(NCc3cc(Cl)ccc3O)cc2)s1 | i | i | -12 | i | i | 0.77 | i | i | i
CC[n+]1c(/C=C/N(C)c2ccccc2)oc2ccc(F)cc21 | i | i | -17 | i | i | -3.2 | . | . | .
COc1ccc(C(=O)C2CCCN(C(=O)/C=C/c3ccccn3)C2)c(C)c1 (centres undefined) | i | i | -7 | i | i | -0.12 | i | i | i
CSc1cccc(NC(=O)CSc2ncccc2C(=O)Oc2cccc([N+](=O)[O-])c2)c1 | i | i | -6 | i | i | 0.49 | . | . | .
CC(=O)Nc1ccc(OCC(O)CN2CCN(c3ccc(F)cc3)CC2)cc1 (centres undefined) | i | i | -8 | i | i | -0.7 | . | . | .
COc1ccc(-c2csc(NC(C)c3nc4cc(Cl)c(N5CCCCC5)cc4n3CCOCCO)n2)cc1 (centres undefined) | i | i | -10 | i | i | 0.77 | . | . | .
O=C(C[C@H]1C(=O)N(Cc2ccccc2)C[C@@H]1Cc1ccccc1)Nc1ccccc1 | i | i | -7 | i | i | -1 | i | i | i
CCOC(=O)C1=C(C)OC(N)=C(C#N)C1c1cc(Cl)c(OCC(N)=O)c(OC)c1 (centres undefined) | i | i | -7 | i | i | -1.3 | . | . | .
CCOc1ccc(C(=O)c2cnc3ccccc3c2N2CCN(CC)CC2)cc1 | i | i | -16 | i | i | -1.1 | . | . | .
Cc1ccc(COc2cccc3c2CCN(Cc2ccc(F)cc2)C3=O)cc1 | i | i | -21 | i | -10* | 0.03 | 74%* | i | 41%*
COc1ccc2[nH]cc(CCNC(=O)c3ccco3)c2c1 | . | i | . | . | . | . | . | . | .
CC(C)(C)OC(=O)C[C@H]1C/C=C\C[C@H](CC(=O)N[C@H](CO)Cc2ccccc2)C(=O)N2CCC[C@H]2COC1=O | . | i | . | . | . | . | . | . | .
CS(=O)(=O)c1ccc2nc(NC(=O)c3ccco3)sc2c1 | i | i | -16 | i | i | 0.05 | . | . | .
Clc1cccc(CN2CCN(Cc3nc(CCc4ccccc4)no3)CC2)c1 | i | i | -6 | i | i | 1.7 | i | i | i
COC(=O)Cc1ccc(OC(=O)CCS(=O)(=O)c2ccc(C)cc2)cc1 | i | i | -12 | i | i | 0.94 | . | . | .
COc1ccccc1/C=C/C=N/n1c(-c2ccccc2)n[nH]c1=S | i | i | -4 | i | i | -0.02 | . | . | .
CCOC(=O)NC(=O)c1cn(CCN(C)C)c(=O)[nH]c1=O | i | i | -5 | i | i | -0.11 | . | . | .
COc1ccc(C(C)=O)cc1COC(=O)CNC(=O)c1ccc(F)cc1 | i | i | -4 | i | i | -0.54 | . | . | .
CC(C)(C)c1ncc(S(=O)(=O)c2ccc(C(F)(F)F)cn2)c(N)n1 | i | i | -7 | i | i | -2.9 | . | . | .
